Source: ChEMBL document CHEMBL1127433, “N6-substituted adenosine receptor agonists. Synthesis and pharmacological activity as potent antinociceptive agents” (J Med Chem, 1994)
Active and inactive are the calls of the source. The rule behind the calls is not given here.

How the values were obtained:
[1] = tested on: Mus musculus; experiment: Effective dose of compound for phenylbenzoquinone-Induced writhing in mice after peroral administration expressed as analgesic activity; Not dose dependent; assay type: functional; conditions: po
How it was run: (§1)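 Mice dosed orally (0.5 mL/20 g); 1 h later given 0.02% phenylbenzoquinone in hydroalcoholic solution ip (0.20-0.24 mL). Writhings and stretches counted from minute 5 to minute 10. Six animals per group. Inhibition taken against the control mean; ED50 (50% decrease) by linear regression.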

[2] = biological target: T1, Adenosine receptor A1 (Rattus norvegicus, UniProt P25099); experiment: Binding affinity for adenosine A1 receptor in vitro using rat brain membranes.; assay type: cell membranes
T1 sequence (P25099 whole entry): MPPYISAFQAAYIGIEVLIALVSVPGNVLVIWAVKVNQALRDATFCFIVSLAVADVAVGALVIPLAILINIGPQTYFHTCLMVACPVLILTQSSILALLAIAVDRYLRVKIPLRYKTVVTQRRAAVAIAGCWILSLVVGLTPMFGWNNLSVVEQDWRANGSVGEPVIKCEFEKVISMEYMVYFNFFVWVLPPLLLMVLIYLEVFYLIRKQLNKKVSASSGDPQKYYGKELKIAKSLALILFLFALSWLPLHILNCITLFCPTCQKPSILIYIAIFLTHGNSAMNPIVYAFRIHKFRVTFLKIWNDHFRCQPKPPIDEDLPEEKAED
How it was run: (§2)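 Whole rat brain membranes, homogenized in 50 mM Tris-HCl pH 7.4 and spun at 1090g then 48000g, pretreated with adenosine deaminase 1 U/mL for 30 min. Nonspecific binding defined with 10 μM PIA. Separated by GF/B filtration and scintillation counted, in triplicate. IC50 from log-logit regression, Ki via Cheng-Prusoff, one experiment.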

[3] = biological target: Adenosine A2 receptor (Rattus norvegicus, UniProt P29276+P30543); experiment: Binding affinity for adenosine A2 receptor in vitro using rat striatal membrane.; assay type: cell membranes
How it was run: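 Rat striatal membranes in 50 mM Tris-HCl, 10 mM MgCl2, pH 7.7, adenosine deaminase treated (1 U/mL, 30 min). Incubated with [3H]NECA (4 nM, 50 μL) plus 0.11 μM cyclopentyladenosine and competitor for 60 min at 25 °C. Nonspecific binding defined with 5 μM NECA. GF/B filtration, scintillation counting, triplicate. IC50 from log-logit regression, Ki via Cheng-Prusoff, one experiment.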

[4] = biological target: T2, Adenosine A2 receptor (Rattus norvegicus) (UniProt P29276+P30543); experiment: Percent displacement from adenosine A2 receptor at 10e-7 M in rat striatal membrane in vitro.; assay type: cell membranes; conditions: Striatum
[5] = biological target: T3, Adenosine receptor A1 (Rattus norvegicus) (UniProt P25099); experiment: Percent displacement from adenosine A1 receptor at 10e-7 M in rat brain membrane in vitro.; assay type: cell membranes
T3 sequence (whole entry): T1 sequence (P25099 whole entry)

[6] = biological target: T2, Adenosine A2 receptor (Rattus norvegicus); experiment: Percent displacement from adenosine A2 receptor at 10e-5 M in rat striatal membrane in vitro.; assay type: cell membranes
[7] = biological target: T3, Adenosine receptor A1 (Rattus norvegicus); experiment: Percent displacement from adenosine A1 receptor at 10e-5 M in rat brain membrane in vitro.; assay type: cell membranes
[8] = tested on: Mus musculus; experiment: Effective dose of compound for phenylbenzoquinone-Induced writhing in mice after peroral administration expressed as analgesic activity; Inactive; assay type: functional, organism-based; how it was run: as §1
[9] = tested on: Mus musculus; experiment: Effective dose of compound for phenylbenzoquinone-Induced writhing in mice after peroral administration expressed as analgesic activity; Not calculated; assay type: functional; conditions: po; how it was run: as §1
[10] = tested on: Mus musculus; experiment: Effective dose for phenylbenzoquinone-induced writhing in mice after peroral administration expressed as analgesic activity.; assay type: functional; conditions: po; how it was run: as §1
[11] = biological target: T1, Adenosine receptor A1; experiment: Binding affinity for adenosine A1 receptor in rat brain membrane; assay type: cell membranes
How it was run: as §2, with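 “U/mL for 30 min. Incubated with 2.5 nM [3H]PIA and competitor at 20 °C” for “U/mL”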

| Compound | ED50 [1] | Ki [2] | Ki [3] | Displacement [4] | Displacement [5] | Displacement [6] | Displacement [7] | ED50 [8] | ED50 [9] | ED50 [10] | Ki [11] |
| --- | --- | --- | --- | --- | --- | --- | --- | --- | --- | --- | --- |
| OC[C@H]1OC(n2cnc3c(NCCc4cn(Cc5ccccc5)c5ccccc45)ncnc32)[C@H](O)[C@@H]1O (stereo partly specified) | > 30 mg/kg | 50 nM | 250 nM | 30% | 67% | 95% | 100% |  |  |  |  |
| CCNC(=O)[C@H]1OC(n2cnc3c(NCCc4cn(Cc5cc(C)ccc5C)c5ccccc45)ncnc32)[C@H](O)[C@@H]1O (stereo partly specified) | < 2 mg/kg | 160 nM | 660 nM | 12% | 38% | 86% | 92% |  |  |  |  |
| Cc1ccc(Cn2cc(CCNc3ncnc4c3ncn4C3O[C@H](C(=O)NC4CC4)[C@@H](O)[C@H]3O)c3ccccc32)cc1C (stereo partly specified) | > 30 mg/kg | 160 nM | 820 nM | 13% | 29% | 83% | 96% |  |  |  |  |
| O=C(NC1CC1)[C@H]1OC(n2cnc3c(NCCc4cn(Cc5ccc(Br)cc5F)c5ccccc45)ncnc32)[C@H](O)[C@@H]1O (stereo partly specified) |  |  |  | 23% | 40% | 92% | 96% | inactive |  |  |  |
| Cc1ccc(Cn2cc(CCNc3ncnc4c3ncn4C3O[C@H](C(=O)NC4CC4)[C@@H](O)[C@H]3O)c3ccccc32)cc1 (stereo partly specified) | < 3 mg/kg | 130 nM | 340 nM | 21% | 37% | 89% | 97% |  |  |  |  |
| CN(C)CCn1cc(CCNc2ncnc3c2ncn3C2O[C@H](C(=O)NC3CC3)[C@@H](O)[C@H]2O)c2ccccc21 (stereo partly specified) | > 60 mg/kg |  |  | 51% | 83% | 95% | 100% |  |  |  |  |
| O=C(NC1CC1)[C@H]1O[C@@H](n2cnc3c(NCCc4cn(Cc5cccc([N+](=O)[O-])c5)c5ccccc45)ncnc32)[C@H](O)[C@@H]1O |  | 29 nM | 182 nM | 46% | 63% | 99% | 100% |  | < 10 mg/kg |  |  |
| COCCNC(=O)[C@H]1O[C@@H](n2cnc3c(NCCc4cn(Cc5ccc(Cl)cc5)c5ccccc45)ncnc32)[C@H](O)[C@@H]1O |  | 890 nM | > 10000 nM | 0% | 13% | 36% | 90% | inactive |  |  |  |
| O=C(NC1CC1)[C@H]1O[C@@H](n2cnc3c(NCCc4cn(Cc5cccc6ccccc56)c5ccccc45)ncnc32)[C@H](O)[C@@H]1O |  |  | 1400 nM | 8% | 20% | 76% | 93% |  |  | 2.4 mg/kg | 370 nM |
| O=C(NC1CC1)[C@H]1OC(n2cnc3c(NCCc4cn(CC5CC5)c5ccccc45)ncnc32)[C@H](O)[C@@H]1O (stereo partly specified) | > 10 mg/kg | 67 nM | 190 nM | 25% | 45% | 87% | 97% |  |  |  |  |
| Cc1ccc(C)c(Cn2c(-c3ccccc3)c(CCNc3ncnc4c3ncn4C3O[C@H](C(=O)NC4CC4)[C@@H](O)[C@H]3O)c3ccccc32)c1 (stereo partly specified) | > 30 mg/kg |  |  | 0% | 6% | 23% | 31% |  |  |  |  |
| O=C(NC1CC1)[C@H]1OC(n2cnc3c(NCCc4cn(Cc5ccc(Cl)cc5)c5ccc(Cl)cc45)ncnc32)[C@H](O)[C@@H]1O (stereo partly specified) |  |  |  | 23% | 49% | 79% | 100% | inactive |  |  |  |
| CSc1ccc2c(c1)c(CCNc1ncnc3c1ncn3C1O[C@H](C(=O)NC3CC3)[C@@H](O)[C@H]1O)cn2Cc1cc(C)ccc1C (stereo partly specified) | > 10 mg/kg |  |  | 8% | 13% | 76% | 82% |  |  |  |  |
| CC(C)(CO)NC(=O)[C@H]1OC(n2cnc3c(NCCc4cn(Cc5ccc(Cl)cc5)c5ccccc45)ncnc32)[C@H](O)[C@@H]1O (stereo partly specified) |  |  |  | 0% | 5% | 50% | 79% | inactive |  |  |  |
| O=C(NC1CC1)[C@H]1O[C@@H](n2cnc3c(NCCc4c[nH]c5ccccc45)ncnc32)[C@H](O)[C@@H]1O |  |  | 560 nM | 29% | 91% | 68% | 100% |  |  | 34.9 mg/kg | 7.9 nM |
| O=C(NC1CC1)[C@H]1O[C@@H](n2cnc3c(NCCc4cn(Cc5cccnc5)c5ccccc45)ncnc32)[C@H](O)[C@@H]1O | > 30 mg/kg | 26 nM | 183 nM | 30% | 78% | 98% | 97% |  |  |  |  |
| C#CCn1cc(CCNc2ncnc3c2ncn3C2O[C@H](C(=O)NC3CC3)[C@@H](O)[C@H]2O)c2ccccc21 (stereo partly specified) | < 10 mg/kg |  |  | 25% | 64% | 83% | 95% |  |  |  |  |
| CN(C)c1ccccc1Cn1cc(CCNc2ncnc3c2ncn3C2O[C@H](C(=O)NC3CC3)[C@@H](O)[C@H]2O)c2ccccc21 (stereo partly specified) |  | 170 nM | 760 nM | 5% | 33% | 92% | 99% |  |  | 1.9 mg/kg |  |
| O=C(NC1CC1)[C@H]1OC(n2cnc3c(NCCc4cn(Cc5ccc(Cl)c(Cl)c5)c5ccccc45)ncnc32)[C@H](O)[C@@H]1O (stereo partly specified) | > 30 mg/kg | 140 nM | 1400 nM | 24% | 52% | 81% | 100% |  |  |  |  |
| CC(C)n1cc(CCNc2ncnc3c2ncn3[C@@H]2O[C@H](C(=O)NC3CC3)[C@@H](O)[C@H]2O)c2ccccc21 |  | 120 nM | 390 nM | 14% | 4% | 91% | 87% |  |  | 1.6 mg/kg |  |
